Data as given in PubChem BioAssay.
Calls of active or inactive are those of the source.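 Rule for the calls: active = current rise at least 3 SD above the untreated control mean in each of two repeat wells; inactive = the rest.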

molecular target: Potassium voltage-gated channel subfamily KQT member 1 (Homo sapiens) (UniProt P51787); assay: KCNQ1 channel current potentiators, confirmation, orthogonal assay for KCNQ1 potentiator project, IonWorks patch clamp, KCNQ1-CHO cells (AID 493184); conditions: automated patch clamp current, at 10 µM
Sequence (P51787 whole entry, looked up): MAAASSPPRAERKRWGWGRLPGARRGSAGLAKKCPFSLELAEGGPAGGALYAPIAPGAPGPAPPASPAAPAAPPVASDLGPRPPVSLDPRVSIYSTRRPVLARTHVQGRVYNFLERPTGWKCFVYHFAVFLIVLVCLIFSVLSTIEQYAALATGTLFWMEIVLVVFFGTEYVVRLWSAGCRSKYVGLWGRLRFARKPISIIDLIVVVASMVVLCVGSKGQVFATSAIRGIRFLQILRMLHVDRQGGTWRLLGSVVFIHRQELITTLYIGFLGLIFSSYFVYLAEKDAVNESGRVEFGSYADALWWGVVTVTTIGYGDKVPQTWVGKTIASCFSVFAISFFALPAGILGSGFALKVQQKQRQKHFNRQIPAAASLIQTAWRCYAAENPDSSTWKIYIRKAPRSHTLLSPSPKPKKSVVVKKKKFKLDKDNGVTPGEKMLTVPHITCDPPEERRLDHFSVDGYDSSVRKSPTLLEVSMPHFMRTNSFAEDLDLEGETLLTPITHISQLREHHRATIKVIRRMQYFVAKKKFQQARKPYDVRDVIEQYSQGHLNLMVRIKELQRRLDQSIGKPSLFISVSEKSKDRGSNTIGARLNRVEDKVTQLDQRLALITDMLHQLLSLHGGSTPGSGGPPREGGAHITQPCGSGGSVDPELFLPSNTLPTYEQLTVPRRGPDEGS
Method in brief: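 Assay system – CHO cells carrying KCNQ1 · Medium – pH 7.4 external bath · Probe or stimulus – depolarizing pulse to +40 mV from -90 mV · Compound dosing – one dose, 10 µM final · Measured by – automated perforated-patch electrophysiology · Measure – % potentiation of steady-state current relative to pre-compound · Repeats – two replicates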

outcome, inactive:
O=C(CCN1CCc2ccccc2CC1)c1ccc2c(c1)OCCO2
Cc1sc(NC(=O)CS(=O)(=O)c2ccccc2)c(C#N)c1C
COc1ccc(N(Cc2ccccc2)S(=O)(=O)c2cccc(C(=O)O)c2)cc1
CC/C(=N/NC(=O)c1ccc(Br)o1)c1ccc(Cl)cc1
Cc1sc2nc(CSc3ccccc3)nc(N3CCN(C)CC3)c2c1C
Cn1c(=O)nc2n(Cc3ccccc3)c3ccccc3cc-2c1=O
CCOC(=O)NC(=S)Nc1ccc(C(C)(C)C)cc1Br
Oc1ccc2ccccc2c1N=Nc1nccs1
O=c1[nH]c2ccc(Cl)cc2c(-c2ccccc2)c1N1CCN(CCO)CC1
Cc1ccc(Nc2c([N+](=O)[O-])ccc3nonc23)c(C)c1
COc1cccc2sc(NNC(=O)c3nc4ccccc4s3)nc12
N#Cc1ccccc1NS(=O)(=O)c1cc2c3c(c1)CCC(=O)N3CCC2
NC(=S)Nc1nc2ccccc2s1
Cc1cc(/C=N/NC(=O)c2nn(C)cc2Cl)c(C)n1-c1cccc(Br)c1
Cc1ccc(-c2c(C)n([O-])c3c([n+]2=O)CCCC3)o1
CCCN(Cc1ccccc1)C(=S)NC(=O)c1ccccc1[N+](=O)[O-]
CCC1Oc2ccc(C)cc2N(CC(=O)N(Cc2ccc(C)o2)C2CC(C)(C)NC(C)(C)C2)C1=O (centres undefined)
COc1cc(/C=N/Nc2snc(SC)c2C#N)ccc1O
C/C(=N\NC(=S)Nc1cccc(C)c1)c1ccco1
